From ChEMBL document CHEMBL1123657, “Anthrapyrazole anticancer agents. Synthesis and structure-activity relationships against murine leukemias” (J Med Chem, 1987)

Legend:
P388 [1] = experiment: Optimal dose per injection in mg/kg required to inhibit growth of P388 leukemia cells in mice; type: functional, Mus musculus
Outline: (§1)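 P388 leukemia implanted ip in mice; drug given ip on days 1 and 5 (ip/ip; D1,5), dosed in mg/kg per injection. Read-out is treated/control (T/C, %) with cures counted, reported at the optimal dose.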

P388 [2] = experiment: Inhibition of P388 leukemia cells in mice, measured as percent treated to the control values with the number of 30 day survivors; type: functional, Mus musculus; outline: as §1
P388 [3] = experiment: Activity against P388 leukemia cells in mice, by intraperitoneal dosing and net log tumor cell kill was reported; type: functional, Mus musculus
L1210 [4] = experiment: Compound was tested in vitro against murine L1210 leukemia; IA means inactive.; type: functional, cell-based, Mus musculus
B16 [5] = experiment: Tested for activity against murine B-16 melanoma in mice and percent treated to the control values with the number of 60 day survivors; type: functional, Mus musculus
Outline: (§2)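 Murine B-16 melanoma in vivo: tumor implanted ip, compound given ip on days 1–9 (ip/ip; D1–9), dosed as mg/kg per injection. Activity expressed as T/C (%) plus number of cures, taken at the optimal dose.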

B16 [6] = experiment: Optimal dose per injection in mg/kg required to inhibit growth of murine B-16 melanoma in vivo; type: functional, Mus musculus; outline: as §2
L1210 [7] = experiment: Tested in vitro against murine L1210 leukemia.; type: functional, cell-based; settings: Mus musculus

CCN(CC)CCCCNc1ccc2c3c(nn2CCO)-c2ccccc2C(=O)c13.Cl
Dose (P388 [1]): 300 mg/kg
T/C (P388 [2]): 115%
Activity (P388 [3]): -1.3
IC50 (L1210 [4]): Not Active

Cl.NCCCCNc1ccc2c3c(nn2CCNCCO)-c2c(O)ccc(O)c2C(=O)c13
Dose (P388 [1]): 100 mg/kg
T/C (P388 [2]): 173%
Activity (P388 [3]): 3.4
IC50 (L1210 [4]): Not Active

CCN(CC)CC(O)Cn1nc2c3c(c(NCCN)ccc31)C(=O)c1c(O)ccc(O)c1-2.Cl (configuration not stated)
Dose (P388 [1]): 6.25 mg/kg
T/C (P388 [2]): 262%
Activity (P388 [3]): >6.7
IC50 (L1210 [4]): Not Active

CN(CCNc1ccc2c3c(nn2CCNCCO)-c2c(O)ccc(O)c2C(=O)c13)C(=O)OCc1ccccc1
IC50 (L1210 [4]): Not Active

CNCCNc1ccc2c3c(nn2CCNCCO)-c2c(O)ccc(O)c2C(=O)c13 [TELOXANTRONE]
T/C (B16 [5]): 357%
Dose (P388 [1]): 12.5 mg/kg
Optimal dose (B16 [6]): 1.5 mg/kg
IC50 (L1210 [7]): 140 nM
Activity (P388 [3]): >6.6

Cl.NCCCNCCCCNCCCNc1ccc2c3c(nn2CCNCCO)-c2c(O)ccc(O)c2C(=O)c13
Dose (P388 [1]): 12.5 mg/kg
T/C (P388 [2]): 145%
Activity (P388 [3]): 0.6
IC50 (L1210 [4]): Not Active

CCN(CC)CCn1nc2c3c(c(NCCC(=O)O)ccc31)C(=O)c1ccccc1-2
Dose (P388 [1]): 12.5 mg/kg
T/C (P388 [2]): 117%
Activity (P388 [3]): -1.3
IC50 (L1210 [4]): Not Active

O=C(O)CCNc1ccc2c3c(nn2CCO)-c2ccccc2C(=O)c13
Dose (P388 [1]): 25 mg/kg
T/C (P388 [2]): 98%
Activity (P388 [3]): -1.6
IC50 (L1210 [4]): Not Active

Cl.O=C1c2ccccc2-c2nn(CCO)c3ccc(NCCN4CCOCC4)c1c23
Dose (P388 [1]): 25 mg/kg
T/C (P388 [2]): 100%
Activity (P388 [3]): -1.5
IC50 (L1210 [4]): Not Active

CSCCn1nc2c3c(c(NCCNCCO)ccc31)C(=O)c1c(O)ccc(O)c1-2.Cl
Dose (P388 [1]): 6.25 mg/kg
T/C (P388 [2]): 140%
Activity (P388 [3]): 0.3
IC50 (L1210 [4]): Not Active

Cl.NCCCCCNc1ccc2c3c(nn2CCNCCO)-c2c(O)ccc(O)c2C(=O)c13
Dose (P388 [1]): 100 mg/kg
T/C (P388 [2]): 150%
Activity (P388 [3]): 1.5
IC50 (L1210 [4]): Not Active

Cl.O=C1c2ccccc2-c2nn(CCO)c3ccc(NCCN4CCNCC4)c1c23
Dose (P388 [1]): 50 mg/kg
T/C (P388 [2]): 109%
Activity (P388 [3]): -1.3
IC50 (L1210 [4]): Not Active

Cl.O=C1c2c(O)ccc(O)c2-c2nn(CCCNCCO)c3ccc(NCCNCCO)c1c23
Dose (P388 [1]): 100 mg/kg
T/C (P388 [2]): 275%
Activity (P388 [3]): >7
IC50 (L1210 [4]): Not Active

CN(C)CCNCCn1nc2c3c(c(NCCNCCO)ccc31)C(=O)c1c(O)ccc(O)c1-2.Cl
Dose (P388 [1]): 50 mg/kg
T/C (P388 [2]): 226%
IC50 (L1210 [7]): 1400 nM
Activity (P388 [3]): >6.8

CCN(CC)CCNc1ccc2c3c(nn2CCO)-c2c(O)ccc(O)c2C(=O)c13.Cl
Dose (P388 [1]): 400 mg/kg
T/C (P388 [2]): 190%
IC50 (L1210 [7]): 730 nM
Activity (P388 [3]): 4.6

CN(C)CCn1nc2c3c(c(NCCCN)ccc31)C(=O)c1c(O)ccc(O)c1-2.Cl
Dose (P388 [1]): 12.5 mg/kg
T/C (P388 [2]): 208%
IC50 (L1210 [7]): 540 nM
Activity (P388 [3]): 4.7

CCN(CC)CCNc1ccc2c3c(nn2CCO)-c2ccccc2C(=O)c13.Cl
Dose (P388 [1]): 400 mg/kg
T/C (P388 [2]): 145%
IC50 (L1210 [7]): 880 nM
Activity (P388 [3]): 0.8

Cl.NCCNCCNc1ccc2c3c(nn2CCO)-c2c(O)ccc(O)c2C(=O)c13
Dose (P388 [1]): 200 mg/kg
T/C (P388 [2]): 174%
Activity (P388 [3]): 1.2
IC50 (L1210 [4]): Not Active

CCN(CC)CCNc1ccc2c3c(nn2CCN(CC)CC)-c2ccccc2C(=O)c13.Cl
Dose (P388 [1]): 50 mg/kg
T/C (P388 [2]): 106%
IC50 (L1210 [7]): 390 nM
Activity (P388 [3]): -1.4

Cl.O=C1c2c(O)ccc(O)c2-c2nn(CCNCCO)c3ccc(NCCCNCCO)c1c23
Dose (P388 [1]): 6.25 mg/kg
T/C (P388 [2]): 254%
IC50 (L1210 [7]): 1800 nM
Activity (P388 [3]): >6.8

COCCn1nc2c3c(c(NCCN)ccc31)C(=O)c1c(O)ccc(O)c1-2.Cl
Dose (P388 [1]): 50 mg/kg
T/C (P388 [2]): 127%
Activity (P388 [3]): -0.6
IC50 (L1210 [4]): Not Active

CCN(CC)CCCCCCCNc1ccc2c3c(nn2CCN(CC)CC)-c2ccccc2C(=O)c13.Cl
Dose (P388 [1]): 25 mg/kg
T/C (P388 [2]): 104%
IC50 (L1210 [7]): 630 nM
Activity (P388 [3]): -1.5

CCN(CC)CCCNc1ccc2c3c(nn2CCO)-c2ccccc2C(=O)c13.Cl
Dose (P388 [1]): 200 mg/kg
T/C (P388 [2]): 104%
Activity (P388 [3]): -1.5
IC50 (L1210 [4]): Not Active

Cl.Cn1nc2c3c(c(NCCNCCO)ccc31)C(=O)c1ccccc1-2
Dose (P388 [1]): 100 mg/kg
T/C (P388 [2]): 136%
IC50 (L1210 [7]): 710 nM
Activity (P388 [3]): -0.2

Cl.O=C1c2c(O)ccc(O)c2-c2nn(CCNCCO)c3ccc(NCCN4CCOCC4)c1c23
Dose (P388 [1]): 50 mg/kg
T/C (P388 [2]): 177%
IC50 (L1210 [7]): 650 nM
Activity (P388 [3]): 2.9

CNc1ccc2c3c(nn2CCNCCO)-c2ccccc2C(=O)c13.Cl
Dose (P388 [1]): 200 mg/kg
T/C (P388 [2]): 127%
IC50 (L1210 [7]): 740 nM
Activity (P388 [3]): -0.7

CN(C)CCCn1nc2c3c(c(NCCCN)ccc31)C(=O)c1c(O)ccc(O)c1-2.Cl
Dose (P388 [1]): 25 mg/kg
T/C (P388 [2]): 212%
IC50 (L1210 [7]): 800 nM
Activity (P388 [3]): 4

CCN(CC)CCNc1ccc2c3c(nn2CCNCCO)-c2ccccc2C(=O)c13.Cl
Dose (P388 [1]): 12.5 mg/kg
T/C (P388 [2]): 158%
IC50 (L1210 [7]): 60 nM
Activity (P388 [3]): 1.8

CCN(CC)CCn1nc2c3c(c(NCCNCCO)ccc31)C(=O)c1c(O)ccc(O)c1-2.Cl
Dose (P388 [1]): 12.5 mg/kg
T/C (P388 [2]): 264%
Optimal dose (B16 [6]): 6 mg/kg
IC50 (L1210 [7]): 130 nM
Activity (P388 [3]): >6.8

CCN(CC)CCNc1cccc2c1C(=O)c1cccc3c1c-2nn3CCN(CC)CC.Cl
Dose (P388 [1]): 50 mg/kg
T/C (P388 [2]): 103%
IC50 (L1210 [7]): 600 nM
Activity (P388 [3]): -1.5

CCN(CC)CCn1nc2c3c(c(NCCNCCO)ccc31)C(=O)c1ccccc1-2.Cl
Dose (P388 [1]): 25 mg/kg
T/C (P388 [2]): 169%
IC50 (L1210 [7]): 32 nM
Activity (P388 [3]): 2.6

COCCn1nc2c3c(c(NCCNCCO)ccc31)C(=O)c1c(O)ccc(O)c1-2.Cl
Dose (P388 [1]): 100 mg/kg
T/C (P388 [2]): 140%
IC50 (L1210 [7]): 1600 nM
Activity (P388 [3]): 0.3

Cl.NCCCNc1ccc2c3c(nn2CCCNCCO)-c2c(O)ccc(O)c2C(=O)c13
Dose (P388 [1]): 100 mg/kg
T/C (P388 [2]): 185%
IC50 (L1210 [7]): 1800 nM
Activity (P388 [3]): 3.4

CCN(CC)CCNc1ccc2c3c(nn2CCN(CC)CC)-c2c(O)ccc(O)c2C(=O)c13.Cl
Dose (P388 [1]): 100 mg/kg
T/C (P388 [2]): 180%
IC50 (L1210 [7]): 550 nM
Activity (P388 [3]): 3.5

CCN(CC)CCn1nc2c3c(c(NCCN(C)C(=O)OCc4ccccc4)ccc31)C(=O)c1c(O)ccc(O)c1-2
IC50 (L1210 [4]): Not Active

CCN(CC)CCCCCCCNc1ccc2c3c(nn2CCO)-c2ccccc2C(=O)c13.Cl
Dose (P388 [1]): 100 mg/kg
T/C (P388 [2]): 98%
Activity (P388 [3]): -1.6
IC50 (L1210 [4]): Not Active

Cl.O=C1c2c(O)ccc(O)c2-c2nn(CCNCCO)c3ccc(NCCCN(CCO)CCO)c1c23
Dose (P388 [1]): 100 mg/kg
T/C (P388 [2]): 194%
IC50 (L1210 [7]): 920 nM
Activity (P388 [3]): 3.6

CN(C)CCNc1ccc2c3c(nn2CCNCCO)-c2ccccc2C(=O)c13.Cl
Dose (P388 [1]): 6.25 mg/kg
T/C (P388 [2]): 174%
IC50 (L1210 [7]): 32 nM
Activity (P388 [3]): 3.1

CN(C)CCNCCNc1ccc2c3c(nn2CC(O)CO)-c2c(O)ccc(O)c2C(=O)c13.Cl (configuration not stated)
Dose (P388 [1]): 400 mg/kg
T/C (P388 [2]): 281%
IC50 (L1210 [7]): 2200 nM
Activity (P388 [3]): 6.7
